Experimental data taken from ChEMBL document CHEMBL1149288, “Effects of substitution on the pyrrole N atom in derivatives of tetrahydronaltrindole, tetrahydrooxymorphindole, and a related 4,5-epoxyphenylpyrrolomorphinan” (J Med Chem, 2004).
Active and inactive are the calls of the source. The calls are words filed in the database; no cut-off is given here.

Legend:
Mus musculus [1] = test: Antagonism of 1'-benzyl-6,7-didehydro-3,14-dihydroxy-4,5alpha-epoxy-17-methyl-4',5',6',7'-tetrahydroindolo[2',3':6,7]morphinan-induced antinociceptive activity in mouse at 30 mg/kg, sc; type: functional; parameters: scale not given: the % may be the effect or the level left; details: route subcutaneous
[2] = molecular target: T1, Kappa-type opioid receptor (Homo sapiens, UniProt P41145); test: Activity at human recombinant kappa opioid receptor expressed in CHO cells by [35S]GTPgammaS binding assay; type: functional, cell-based
T1 sequence (P41145 whole entry): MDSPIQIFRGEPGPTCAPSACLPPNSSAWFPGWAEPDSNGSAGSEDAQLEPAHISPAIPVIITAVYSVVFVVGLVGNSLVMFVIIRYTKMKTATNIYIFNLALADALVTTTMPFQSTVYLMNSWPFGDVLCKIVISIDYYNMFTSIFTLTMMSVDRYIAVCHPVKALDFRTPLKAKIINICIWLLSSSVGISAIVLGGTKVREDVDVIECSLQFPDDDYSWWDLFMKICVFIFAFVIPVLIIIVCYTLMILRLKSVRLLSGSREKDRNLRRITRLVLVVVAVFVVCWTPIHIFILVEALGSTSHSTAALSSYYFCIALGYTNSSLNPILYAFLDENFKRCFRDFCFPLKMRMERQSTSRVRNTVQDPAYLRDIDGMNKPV
Method in brief: (§1)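 Human recombinant opioid receptors expressed in CHO cells. Agonist-stimulated [35S]GTPγS binding was measured and efficacy was referenced to DAMGO (MOR) or U69593 (KOR). Values are means of five or six experiments.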

[3] = molecular target: T1, Kappa-type opioid receptor; test: Displacement of [3H]U-69593 from human recombinant kappa opioid receptor expressed in CHO cells; type: cell-based
Method in brief: (§2)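 Radioligand displacement was run on human recombinant receptors expressed in CHO cells. The labels were [3H]DAMGO for MOR and [3H]U69593 for KOR. Values are the mean of two experiments, each in triplicate.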

Mu-type opioid receptor [4] = molecular target: T2, Mu-type opioid receptor (Homo sapiens, UniProt P35372); test: Displacement of [3H]DAMGO from human recombinant mu opioid receptor expressed in CHO cells; type: cell-based; method in brief: as §2
T2 sequence (P35372 whole entry): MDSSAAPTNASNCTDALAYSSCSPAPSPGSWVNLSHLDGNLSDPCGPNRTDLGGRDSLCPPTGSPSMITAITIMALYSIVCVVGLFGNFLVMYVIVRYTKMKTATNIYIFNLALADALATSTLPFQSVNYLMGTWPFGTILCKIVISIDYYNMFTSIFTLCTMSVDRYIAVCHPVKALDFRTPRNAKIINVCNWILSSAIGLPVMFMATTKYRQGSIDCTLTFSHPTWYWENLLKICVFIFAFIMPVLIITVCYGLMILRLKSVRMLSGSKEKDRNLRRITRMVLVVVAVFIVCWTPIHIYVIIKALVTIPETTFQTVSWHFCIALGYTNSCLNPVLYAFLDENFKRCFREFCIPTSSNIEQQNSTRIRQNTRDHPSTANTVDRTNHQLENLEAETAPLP

Mus musculus [5] = test: Reversal of SNC80-induced antinociceptive effect in mouse assessed by phenylquinone-induced abdominal stretch assay at […], icv administered 24 hrs before SNC80; type: functional, Abdomen
Mus musculus [6] = test: Antinociceptive activity in sc dosed mouse; type: functional
Method in brief: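 Antinociception was measured in the mouse PPQ-induced abdominal stretch assay after sc dosing.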

Mu-type opioid receptor [7] = molecular target: T2, Mu-type opioid receptor; test: Activity at human recombinant mu opioid receptor expressed in CHO cells by [35S]GTP-gamma-S binding assay; type: functional, cell-based; method in brief: as §1
Mus musculus [8] = test: Antagonism of SNC80-induced antinociceptive effect in sc dosed mouse assessed by phenylquinone-induced abdominal stretch assay; type: functional, organism-based; details: Abdomen
Method in brief: (§3)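 Mouse phenylquinone (PPQ) abdominal stretch assay. The test compound was given sc, and its antagonism of SNC80-induced antinociception was scored as percent antagonism of the agonist effect.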

[9] = molecular target: T1, Kappa-type opioid receptor; test: Activity at human recombinant kappa opioid receptor expressed in CHO cells by [35S]GTP-gamma-S binding assay relative to U69593; type: functional, cell-based; method in brief: as §1
Mu-type opioid receptor [10] = molecular target: T2, Mu-type opioid receptor; test: Activity at human recombinant mu opioid receptor expressed in CHO cells by [35S]GTPgammaS binding assay relative to DAMGO; type: functional, cell-based; method in brief: as §1
[11] = molecular target: T3, Delta-type opioid receptor (Homo sapiens, UniProt P41143); details: CHO
T3 sequence (P41143 whole entry): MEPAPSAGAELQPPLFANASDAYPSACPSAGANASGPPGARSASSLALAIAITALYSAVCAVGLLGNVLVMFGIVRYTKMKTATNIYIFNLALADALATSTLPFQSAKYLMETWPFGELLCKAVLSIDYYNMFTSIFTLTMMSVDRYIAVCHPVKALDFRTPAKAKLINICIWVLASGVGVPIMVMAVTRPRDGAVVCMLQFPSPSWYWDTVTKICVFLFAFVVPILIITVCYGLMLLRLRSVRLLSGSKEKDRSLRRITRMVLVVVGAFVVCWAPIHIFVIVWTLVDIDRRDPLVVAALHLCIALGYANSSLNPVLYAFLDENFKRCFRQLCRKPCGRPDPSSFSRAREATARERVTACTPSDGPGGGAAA

[12] = molecular target: T3, Delta-type opioid receptor; test: Displacement of [3H]Cl-DPDPE from human recombinant delta opioid receptor expressed in CHO cells; type: cell-based
Mus musculus [13] = organism: Mus musculus; test: Reversal of 1'-benzyl-6,7-didehydro-3,14-dihydroxy-4,5alpha-epoxy-17-methyl-4',5',6',7'-tetrahydroindolo[2',3':6,7]morphinan-induced antinociceptive activity in mouse; type: functional
Mus musculus [14] = test: Antagonism of SNC80-induced antinociceptive effect in mouse assessed by phenylquinone-induced abdominal stretch assay at 3 mg/kg, sc; type: functional, Abdomen; parameters: scale not given: the % may be the effect or the level left; details: route subcutaneous; method in brief: as §3
Rattus norvegicus = test: Prevention of SNC80-induced convulsions in Sprague-Dawley rat at 10 mg/kg, sc administered 20 mins before SNC80; type: functional, organism-based; parameters: dose 10 mg/kg
Method in brief: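 The test compound was given at 10 mg/kg sc 20 min before SNC80 (32 mg/kg), and prevention of SNC80-mediated convulsions was scored.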

Mus musculus [15] = test: Antagonism of SNC80-induced antinociceptive effect in mouse assessed by phenylquinone-induced abdominal stretch assay at 10 mg/kg, sc; type: functional, Abdomen; parameters: scale not given: the % may be the effect or the level left; details: route subcutaneous; method in brief: as §3
Mus musculus [16] = test: Antagonism of SNC80-induced antinociceptive effect in mouse assessed by phenylquinone-induced abdominal stretch assay at 1 mg/kg, sc; type: functional, Abdomen; parameters: scale not given: the % may be the effect or the level left; details: route subcutaneous; method in brief: as §3

| SMILES | Ke [2] [nM] | Ki [3] [µM] | Ki (Mu-type opioid receptor [4]) [µM] | EC50 [2] [µM] | EC50 (Mu-type opioid receptor [7]) [µM] | Activity [9] [%] | Activity (Mu-type opioid receptor [10]) [%] | Ke (Mu-type opioid receptor [7]) [nM] | also measured |
| --- | --- | --- | --- | --- | --- | --- | --- | --- | --- |
| Oc1ccc2c3c1O[C@H]1c4[nH]c5ccccc5c4C[C@@]4(O)[C@@H](C2)N(CC2CC2)CC[C@]314 [NALTRINDOLE] |  |  |  |  |  |  |  |  | Activity (Mus musculus [1]): 40% |
| Oc1ccc2c3c1O[C@H]1c4c(c5c(n4CC4CC4)CCCC5)C[C@@]4(O)C(C2)N(CC2CC2)CC[C@]314 | 11.8 | 0.00251 | 0.00252 |  |  |  |  |  |  |
| CN1CC[C@]23c4c5ccc(O)c4O[C@H]2c2c(c4c(n2Cc2ccccc2)CCCC4)C[C@@]3(O)C1C5 |  | 0.289 | 0.0889 | 1.75 | 0.732 | 43 | 44 |  | Activity (Mus musculus [5]): >50%; ED50 (Mus musculus [6]): 5.1 mg/kg; Activity (Mus musculus [8]): inactive |
| CCn1c2c(c3c1[C@@H]1Oc4c(O)ccc5c4[C@@]14CCN(CC1CC1)C(C5)[C@]4(O)C3)CCCC2 |  | 0.00738 | 0.00506 | 0.0143 |  | 63 |  | 5.32 |  |
| Cn1cc(-c2ccccc2)c2c1[C@@H]1Oc3c(O)ccc4c3[C@@]13CCN(CC1CC1)C(C4)[C@]3(O)C2 | 34.1 | 0.0185 | 0.0076 |  |  |  |  | 4.04 | Ke [11]: 0.62 nM; Ki [12]: 0.00335 µM |
| CCn1cc(-c2ccccc2)c2c1[C@@H]1Oc3c(O)ccc4c3[C@@]13CCN(CC1CC1)C(C4)[C@]3(O)C2 | 44 | 0.0243 | 0.00875 |  |  |  |  | 10.7 | Ke [11]: 0.72 nM; Ki [12]: 0.00295 µM |
| O=C1CC[C@@]2(O)[C@H]3Cc4ccc(O)c5c4[C@@]2(CCN3CC2CC2)[C@H]1O5 [NALTREXONE] |  |  |  |  |  |  |  |  | AD50 (Mus musculus [13]): 0.02 mg/kg |
| Cn1c2c(c3c1[C@@H]1Oc4c(O)ccc5c4[C@@]14CCN(CC1CC1)[C@H](C5)[C@]4(O)C3)CCCC2 | 12.2 | 0.00411 | 0.00576 |  |  |  |  | 4.3 |  |
| CN1CC[C@]23c4c5ccc(O)c4O[C@H]2c2c(c4c(n2C)CCCC4)C[C@@]3(O)C1C5 |  | 0.0891 |  | 0.0972 | 0.222 | 69 | 39 |  |  |
| Oc1ccc2c3c1O[C@H]1c4c(c5c(n4CCc4ccccc4)CCCC5)C[C@@]4(O)C(C2)N(CC2CC2)CC[C@]314 |  |  | 0.00746 | 0.0138 |  | 76 |  | 5.66 |  |
| Oc1ccc2c3c1O[C@H]1c4c(c5c(n4Cc4ccccc4)CCCC5)C[C@@]4(O)C(C2)N(CC2CC2)CC[C@]314 | 49.8 | 0.00629 | 0.00539 |  |  |  |  | 8.13 | Activity (Mus musculus [14]): 54%; Ke [11]: 2.23 nM; Activity (Rattus norvegicus): Active; Ki [12]: 0.00294 µM; Activity (Mus musculus [15]): 54% |
| CN1CC[C@]23c4c5ccc(O)c4O[C@H]2c2c(c4c(n2CC2CCCCC2)CCCC4)C[C@@]3(O)C1C5 |  | 0.262 | 0.0179 | 0.153 | 0.13 | 85 | 57 |  |  |
| CN1CC[C@]23c4c5ccc(O)c4O[C@H]2c2c(c4c(n2CCc2ccccc2)CCCC4)C[C@@]3(O)C1C5 |  | 0.163 | 0.0154 | 0.131 | 0.175 | 76 | 71 |  |  |
| Oc1ccc2c3c1O[C@H]1c4c(c5c(n4CC4CCCCC4)CCCC5)C[C@@]4(O)C(C2)N(CC2CC2)CC[C@]314 |  | 0.0249 | 0.0185 | 0.0543 |  | 84 |  | 11.6 |  |
| CCn1c2c(c3c1[C@@H]1Oc4c(O)ccc5c4[C@@]14CCN(C)C(C5)[C@]4(O)C3)CCCC2 |  | 0.168 | 0.0258 | 0.0982 | 0.175 | 66 | 41 |  |  |
| Oc1ccc2c3c1O[C@H]1c4c(c5ccccc5n4Cc4ccccc4)C[C@@]4(O)C(C2)N(CC2CC2)CC[C@]314 |  |  |  |  |  |  |  |  | Activity (Mus musculus [16]): 57% |
